ChEMBL document CHEMBL5344470, “Probing the Use of Triphenyl Phosphonium Cation for Mitochondrial Nucleoside Delivery” (ACS Med Chem Lett, 2024)

Legend:
esterase = assay: Stability of compound assessed as pig liver esterase mediated hydrolysis by measuring half life at 50 uM by HPLC analysis; assay type: ADME, Sus scrofa
Outline: (§1)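 Compounds incubated with pig liver esterase, cell culture medium or MCF-7 cell extracts; decomposition followed by HPLC with direct injection of the biological medium, no sample pretreatment; half-lives determined; hydrolysis metabolite identified by co-injection with authentic sample.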

[1] = Stability of compound in culture media assessed as compound hydrolysis by measuring half life at 50 uM by HPLC analysis; assay type: physicochemical; outline: as §1
[2] = Stability of compound in MCF7 cell extract assessed as compound hydrolysis by measuring half life at 50 uM by HPLC analysis; assay type: physicochemical; details: human; outline: as §1
[3] = Drug metabolism assessed as compound hydrolysis by measuring 2-(6-hydroxy-3-oxo-3H-xanthen-9-yl)-5-((1-((2R,4S,5R)-4-hydroxy-5-(hydroxymethyl)tetrahydrofuran-2-yl)-2-oxo-1,2-dihydropyrimidin-4-yl)carbamoyl)benzoic acid formation; assay type: ADME; outline: as §1
[4] = Drug localization in mitochondria of human MCF7 cells at 50 uM incubated for 24 hrs by MitoTracker red CMXRos staining based confocal fluorescence microscopy; assay type: ADME; details: mcf7, 24 h
Outline: (§2)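 MCF-7 cells incubated 24 h at 37 °C with 50 μM fluorescein-labelled compound; mitochondria stained with 200 nM MitoTracker red CMXRos and nuclei with Hoechst 33342 (10 μg/mL final); cells washed twice with medium, then imaged by confocal microscopy (488 nm fluorescein, 561 nm MitoTracker, 760 nm Hoechst, 63×/1.4 oil objective); untreated cells as control.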

[5] = Drug localization in mitochondria of human MCF7 cells assessed as appearance of green and red overlapped superimposed images at 100 uM incubated for 24 hrs by MitoTracker red CMXRos staining based super-resolution confocal fluorescence microscopy; assay type: ADME; details: mcf7, 24 h
Outline: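 Living MCF-7 cells treated 24 h with 100 μM fluorescein-labelled compound, stained with 100 nM MitoTracker red CMXRos and Hoechst 33342 (10 μg/mL final), washed twice with medium; Airyscan super-resolution confocal imaging (488/561/405 nm, 63×); co-localization judged from overlapping green and red areas in superimposed images; untreated cells as control.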

[6] = Cytotoxicity against human MCF7 cells assessed as cell viability upto 50 uM measured after 72 hrs by MTT assay relative to control; assay type: toxicity, cell-based; details: read-out: Activity
Outline: (§3)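 MCF-7 breast cancer cells exposed to test compounds at a range of concentrations (up to 100 μM) for 72 h; cell viability measured and expressed as percentage viability or cell death relative to untreated control.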

[7] = Cytotoxicity against human MCF7 cells assessed as cell viability at 100 uM measured after 72 hrs by MTT assay relative to control; assay type: toxicity, cell-based; details: read-out: Activity; outline: as §3
[8] = Drug concentration in living human MCF7 cells at 5 uM incubated for 24 hrs by flow cytometry analysis; assay type: ADME, cell-based; details: mcf7, 24 h
Outline: (§4)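 Living MCF-7 cells incubated 24 h with test compounds at different concentrations; fluorescein-labelled compound uptake quantified by flow cytometry as percentage internalization; mean ± SEM of three independent experiments.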

[9] = Drug concentration in living human MCF7 cells at 10 uM incubated for 24 hrs by flow cytometry analysis; assay type: ADME, cell-based; details: mcf7, 24 h; outline: as §4
[10] = Drug concentration in living human MCF7 cells at 25 uM incubated for 24 hrs by flow cytometry analysis; assay type: ADME, cell-based; details: mcf7, 24 h; outline: as §4
[11] = Drug concentration in living human MCF7 cells at 50 uM incubated for 24 hrs by flow cytometry analysis; assay type: ADME, cell-based; details: mcf7, 24 h; outline: as §4
[12] = Drug accumulation in living human MCF7 cells at 25 uM incubated for 24 hrs by flow cytometry analysis; assay type: ADME, cell-based; details: mcf7, 24 h; outline: as §4
[13] = Drug localization in cytoplasm of human MCF7 cells at 50 uM incubated for 24 hrs by confocal fluorescence microscopy; assay type: ADME, subcellular; details: mcf7, 24 h; outline: as §2
[14] = Drug internalization in living human MCF7 cells at 5 uM incubated for 24 hrs by flow cytometry analysis; assay type: ADME, cell-based; details: mcf7, 24 h; outline: as §4
[15] = Drug internalization in living human MCF7 cells at 10 uM incubated for 24 hrs by flow cytometry analysis; assay type: ADME, cell-based; details: mcf7, 24 h; outline: as §4
MCF7 [16] = assay: Cytotoxicity against human MCF7 cells assessed as cell death at 10 uM measured after 72 hrs by MTT assay relative to control; assay type: toxicity, cell-based; details: mcf7, 72 h; outline: as §3
MCF7 [17] = assay: Cytotoxicity against human MCF7 cells assessed as cell death at 50 uM measured after 72 hrs by MTT assay relative to control; assay type: toxicity, cell-based; details: mcf7, 72 h; outline: as §3
[18] = Drug internalization in living human MCF7 cells at 50 uM incubated for 24 hrs by flow cytometry analysis; assay type: ADME, cell-based; details: mcf7, 24 h; outline: as §4
[19] = Stability of compound in culture media assessed as compound hydrolysis at 50 uM by HPLC analysis; assay type: physicochemical; outline: as §1

Row | half-life at 50 µM (esterase) | half-life at 50 µM [1] | half-life at 50 µM [2] | Drug uptake [4] | Drug uptake [8] | Drug uptake [9] | Drug uptake [10] | Drug uptake [11] | Drug uptake [12] | SMILES | further results
1 | < 0.25 h | > 17.8 h | > 8.4 h | Active | 3% | 24% | 96% | 100% | 96% | O=C(CCCCCCCCC[P+](c1ccccc1)(c1ccccc1)c1ccccc1)OC[C@H]1O[C@@H](n2ccc(NC(=O)c3ccc(-c4c5ccc(=O)cc-5oc5cc(O)ccc45)c(C(=O)O)c3)nc2=O)C[C@@H]1O.O=C([O-])C(F)(F)F | Drug metabolism [3]: Metabolite_Detected; Drug uptake [5]: Active; viability at 72 h, up to 50 µM [6]: 84%; viability at 72 h, 100 µM [7]: 60%
2 |  |  |  | Not Active | 2% | 12% | 62% | 87% | 62% | O=C(Nc1ccn([C@H]2C[C@H](O)[C@@H](CO)O2)c(=O)n1)c1ccc(-c2c3ccc(=O)cc-3oc3cc(O)ccc23)c(C(=O)O)c1 | Drug uptake [13]: Active
3 |  |  |  | Active | 27% | 61% | 96% | 99% | > 95% | O=C(CC[P+](c1ccccc1)(c1ccccc1)c1ccccc1)OC[C@H]1O[C@@H](n2ccc(NC(=O)c3ccc(-c4c5ccc(=O)cc-5oc5cc(O)ccc45)c(C(=O)O)c3)nc2=O)C[C@@H]1O.O=C([O-])C(F)(F)F | Drug uptake [13]: Active; Drug uptake [14]: 27%; Drug uptake [15]: 61%
4 |  |  |  |  | 0.4% | 0.8% | 3% | 17% |  | O=C(CCCCC[P+](c1ccccc1)(c1ccccc1)c1ccccc1)OC[C@H]1O[C@@H](n2ccc(NC(=O)c3ccc(-c4c5ccc(=O)cc-5oc5cc(O)ccc45)c(C(=O)O)c3)nc2=O)C[C@@H]1O.O=C([O-])C(F)(F)F | Activity (MCF7 [16]): 61%; Activity (MCF7 [17]): 44%; Drug uptake [18]: 17%

Further lines, the molecule ahead of its results:

Row | SMILES | half-life at 50 µM (esterase) | half-life at 50 µM [1] | half-life at 50 µM [2] | Drug uptake [4] | Drug uptake [8] | Drug uptake [9] | Drug uptake [10] | Drug uptake [11] | Drug uptake [12] | further results
5 | Nc1ccn([C@H]2C[C@H](O)[C@@H](COC(=O)CCCCCCCCC[P+](c3ccccc3)(c3ccccc3)c3ccccc3)O2)c(=O)n1.O=C(O)C(F)(F)F.O=C([O-])C(F)(F)F | < 0.25 h | > 17.8 h | > 8.4 h |  |  |  |  |  |  | 
6 | Nc1ccn([C@H]2C[C@H](O)[C@@H](COC(=O)CC[P+](c3ccccc3)(c3ccccc3)c3ccccc3)O2)c(=O)n1.O=C(O)C(F)(F)F.O=C([O-])C(F)(F)F | < 0.25 h |  | > 8.4 h |  |  |  |  |  |  | Stability [19]: Unstable
7 | Nc1ccn([C@H]2C[C@H](O)[C@@H](COC(=O)CCCCC[P+](c3ccccc3)(c3ccccc3)c3ccccc3)O2)c(=O)n1.O=C(O)C(F)(F)F.O=C([O-])C(F)(F)F | < 0.25 h | > 17.8 h | > 8.4 h |  |  |  |  |  |  | 
